Assay results from different studies.
Protocols differ between the studies behind these lines.
pH: 7.4

O=C(O)c1ccc(NS(=O)(=O)c2ccc(Cl)c(Cl)c2)cc1  logD (shake flask; aqueous buffer): 0.6
Cc1ccc(Nc2cnnc3ccc(-c4ccc(N5CCN(C)CC5)cc4)cc23)cn1  logD (shake flask; aqueous buffer): 3.5
Cc1ccc(Nc2ncnc3ccc(-c4cccc(N5CCOCC5)c4)cc23)cc1  logD (shake flask; aqueous buffer): > 4.1
C=CC(=O)N1CC2(CCN(c3nc4c(c(-c5cc(O)cc6ccccc56)c3F)COC(C)(C)C4)C2)C1  logD: 4.5
c1cc(-c2ccc3ncnc(Nc4ncco4)c3c2)nc(N2C[C@H]3C[C@@H]2CO3)n1  logD (shake flask; aqueous buffer): 3.1
CC(C)(N)COCC(=O)N1CCC[C@H](C(=O)NCc2nc(-c3ccc(C(F)(F)F)cc3)cs2)C1  logD (shake flask; aqueous buffer): 1.4
C=CC(=O)N1CC2(CCN(c3nc4c(c(-c5c(C)ccc6[nH]ncc56)c3C#N)C[C@H]3C[C@@H]4C3(C)C)C2)C1  logD: 4.4
C[C@H](O)c1cnc(NS(=O)(=O)c2ccc(C(F)(F)F)c(Cl)c2)nc1  logD (shake flask; aqueous buffer): 0.4
N=C(CC(O)c1cc2c(F)cc(F)cc2c2cc(C(F)(F)F)ccc12)Nc1ccc(Br)cc1 (stereo not shown)  logD: 5.37
Cc1nc(Nc2ncnc3ccc(-c4cccc(N5CCOCC5)c4)cc23)oc1C  logD (shake flask; aqueous buffer): 4.3
CNS(=O)(=O)c1ccc(Nc2ncc(C(F)(F)F)c(N3CCC[C@](C)(O)C3)n2)c(C)c1  logD (shake flask; aqueous buffer; 1 h): 3.4
Clc1cccc(Nc2ncnc3ccc(-c4cccc(N5CCOCC5)c4)cc23)c1  logD (shake flask; aqueous buffer): 5.3
CNS(=O)(=O)c1ccc(Nc2ncc(C(F)(F)F)c([C@H]3CC[C@](C)(O)CC3)n2)c(C)c1  logD (shake flask; aqueous buffer; 1 h): 3.6
C=C1C[C@@]23CC[C@H]4[C@@](C)(CCC[C@@]4(C)C(=O)O[C@@H]4O[C@H](CO)[C@@H](O)[C@H](O)[C@H]4O)[C@@H]2CC[C@]1(O[C@@H]1O[C@H](CO)[C@@H](O)[C@H](O)[C@H]1O[C@@H]1O[C@H](CO)[C@@H](O)[C@H](O)[C@H]1O)C3  logD (shake flask; aqueous buffer): -1.51
C[C@H](O)c1ccc(NS(=O)(=O)c2ccc(OCC3CCC3)c(Cl)c2)c2nn(C)cc12  logD (shake flask; aqueous buffer): 3.8
C=CC(=O)N1CC2(CCN(c3nc4c(c(-c5cc(O)cc6ccccc56)c3C#N)COC(C)(C)C4)C2)C1  logD: 4.3
O=C(NCc1nc(-c2ccc(C(F)(F)F)cc2)cs1)[C@H]1CCCN(C(=O)CO[C@H]2CCCNC2)C1  logD (shake flask; aqueous buffer): 0.81
CN1CCC(Nc2ncnc3ccc(-c4cccc(N5CCOCC5)c4)cc23)CC1  logD (shake flask; aqueous buffer): 2.5
CC(C)NCCOCC(=O)N1CCC[C@H](C(=O)NCc2nc(-c3ccc(C(F)(F)F)cc3)cs2)C1  logD (shake flask; aqueous buffer): 1.5
C[C@@H]1CN(c2cccc(-c3ccc4ncnc(Nc5ncco5)c4c3)c2)C[C@H](C)O1  logD (shake flask; aqueous buffer): > 3.6
CCOCC(=O)N1CCC[C@H](C(=O)NCc2nc(-c3ccc(C)nc3)cs2)C1  logD (shake flask; aqueous buffer): 1.4
O=C(O)c1ccc(NS(=O)(=O)c2ccc(Cl)c(Cl)c2)cc1F  logD (shake flask; aqueous buffer): -0.2
N#Cc1ccc(-c2csc(CNC(=O)[C@H]3CCCN(C(=O)COCCF)C3)n2)cc1  logD (shake flask; aqueous buffer): 1.6
CN1CCN(c2ccc(-c3ccc4nncc(Nc5ccc(OC(F)(F)F)cc5)c4c3)cc2)CC1  logD (shake flask; aqueous buffer): 5.1
Cn1cc(Nc2ncnc3ccc(-c4cccc(N5CCOCC5)c4)cc23)cn1  logD (shake flask; aqueous buffer): 3.7
C=CC(=O)N1CC2(CCN(c3nc4c(c(-c5cc(O)cc6ccccc56)c3Cl)COC(C)(C)C4)C2)C1  logD: 4.9
O=[N+]([O-])c1ccc(Nc2ncnc3ccc(-c4cccc(N5CCOCC5)c4)cc23)cc1C(F)(F)F  logD (shake flask; aqueous buffer): > 3.4
CCOCC(=O)N1CCC[C@H](C(=O)NCc2nc(-c3ccc(C#N)nc3)cs2)C1  logD (shake flask; aqueous buffer): 1
